Results from ChEMBL document CHEMBL1127689, “Novel 4-(aryloxy)tetrahydropyridine analogs of MPTP as monoamine oxidase A and B substrates” (J Med Chem, 1994).

What was measured:
[1] = target: T1, Amine oxidase [flavin-containing] B (Bos taurus, UniProt P56560); assay: Turnover number (TN) for bovine mono-amine oxidase B MAO-B; settings: cattle
T1 sequence (P56560 whole entry): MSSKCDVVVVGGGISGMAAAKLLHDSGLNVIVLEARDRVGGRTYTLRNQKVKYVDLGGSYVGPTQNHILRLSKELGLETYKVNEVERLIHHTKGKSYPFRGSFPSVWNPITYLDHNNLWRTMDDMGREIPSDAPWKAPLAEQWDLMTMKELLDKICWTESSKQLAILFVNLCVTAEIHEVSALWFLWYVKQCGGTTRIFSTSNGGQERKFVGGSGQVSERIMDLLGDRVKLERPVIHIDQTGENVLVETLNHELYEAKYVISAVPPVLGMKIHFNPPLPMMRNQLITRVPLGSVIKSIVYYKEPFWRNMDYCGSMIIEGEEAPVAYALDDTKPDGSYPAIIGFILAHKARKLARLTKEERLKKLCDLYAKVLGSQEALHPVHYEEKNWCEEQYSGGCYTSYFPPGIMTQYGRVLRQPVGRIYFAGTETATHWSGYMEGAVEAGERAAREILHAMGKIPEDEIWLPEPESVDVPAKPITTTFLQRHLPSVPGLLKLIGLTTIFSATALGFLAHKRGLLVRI
Outline: (§1)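 Bovine liver mitochondrial MAO-B, partially purified, at 0.087 μM. Four substrate concentrations were used, from 500–62.5 μM solutions in 100 mM sodium phosphate, pH 7.4. Each was equilibrated 1 min at 37 °C before enzyme was added. Amino enone formation was read at 324 nm every 3 s for 2 min, in duplicate. Km and TN came from Lineweaver-Burk double-reciprocal plots of initial rates.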

[2] = target: T2, Amine oxidase [flavin-containing] A (Homo sapiens, UniProt P21397); assay: Turnover number (TN) for human mono-amine oxidase MAO-A
T2 sequence (P21397 whole entry): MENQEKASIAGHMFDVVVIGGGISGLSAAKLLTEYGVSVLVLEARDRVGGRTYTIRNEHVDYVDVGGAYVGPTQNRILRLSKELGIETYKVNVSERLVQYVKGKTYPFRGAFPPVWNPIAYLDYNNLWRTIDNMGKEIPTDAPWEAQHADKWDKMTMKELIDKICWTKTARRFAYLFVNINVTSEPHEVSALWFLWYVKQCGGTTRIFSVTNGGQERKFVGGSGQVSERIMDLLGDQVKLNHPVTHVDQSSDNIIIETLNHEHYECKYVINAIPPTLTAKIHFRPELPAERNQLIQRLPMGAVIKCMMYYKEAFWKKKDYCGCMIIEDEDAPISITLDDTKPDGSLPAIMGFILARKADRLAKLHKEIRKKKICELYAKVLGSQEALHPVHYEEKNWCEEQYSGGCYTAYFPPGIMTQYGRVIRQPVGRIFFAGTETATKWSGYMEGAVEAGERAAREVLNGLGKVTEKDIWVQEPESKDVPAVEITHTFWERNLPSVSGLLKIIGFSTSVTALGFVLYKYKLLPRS
Outline: (§2)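 MAO-A preparation was diluted 1:4 in 20 mM phosphate, pH 7.4, with 20% w/v glycerol and used at 0.17 μM. Four substrate concentrations were used, from 500–62.5 μM solutions in 100 mM sodium phosphate, pH 7.4, after 1 min at 37 °C. Initial rates were taken from the 324 nm amino enone absorbance, read every 3 s for 2 min, in duplicate. Km and TN came from double-reciprocal plots.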

[3] = target: T2, Amine oxidase [flavin-containing] A; assay: Ratio of turnover to Km for human MAO-A; outline: as §2
[4] = target: T1, Amine oxidase [flavin-containing] B; assay: Ratio of turnover to Km for bovine MAO-B; settings: cattle; outline: as §1
[5] = target: T3, MAO-B (Bos taurus, UniProt P56560); assay: (§3) Oxidation by bovine mono-amine oxidase B MAO-B; settings: cattle, bovine monoamine oxidase B (MAO-B) enzyme; outline: as §1
T3 sequence (P56560 whole entry): T1 sequence (P56560 whole entry)

[6] = target: T2, Amine oxidase [flavin-containing] A; assay: Oxidation by human mono-amine oxidase MAO-A; outline: as §2
[7] = target: T1, Amine oxidase [flavin-containing] B; assay: as §3; settings: cattle; outline: as §1

Structure (SMILES) | TN [1] | TN [2] | Ratio [3] | Ratio [4] | Km [5] [µM] | Km [6] [µM] | Km [7] [µM]
CN1CC=C(Oc2ccc(Cl)cc2Cl)CC1 | 223 M min-1 M-1 | 95 M min-1 M-1 | 3290 | 1334 | – | – | –
CN1CC=C(Cc2cc3ccccc3c3ccccc23)CC1 | > 53 M min-1 M-1 | 365 M min-1 M-1 | 759 | – | – | – | –
CN1CC=C(Cc2ccc3ccccc3c2)CC1 | 276 M min-1 M-1 | 121 M min-1 M-1 | 3340 | 310 | – | 36 | –
CN1CC=C(c2ccccc2)CC1 | 204 M min-1 M-1 | 20 M min-1 M-1 | 143 | 523 | – | – | –
CN1CC=C(Cc2ccccc2)CC1 | 193 M min-1 M-1 | 9 M min-1 M-1 | 139 | 1250 | – | 66 | 154
NCc1ccccc1 [BENZYLAMINE] | 283 M min-1 M-1 | – | – | 963 | – | – | 290
NCCC(=O)c1ccccc1N [KYNURAMINE] | – | 146 M min-1 M-1 | 860 | – | – | 170 | –

The remaining lines, values ahead:

TN [1] | TN [2] | Ratio [3] | Ratio [4] | Km [5] [µM] | Km [6] [µM] | Km [7] [µM] | Structure (SMILES)
92 M min-1 M-1 | 85 M min-1 M-1 | 1676 | 1090 | – | – | – | CCCCc1ccc(OC2=CCN(C)CC2)cc1
> 200 M min-1 M-1 | 59 M min-1 M-1 | 212 | – | > 1000 | – | – | CN1CC=C(Oc2cc3ccccc3c3ccccc23)CC1
81 M min-1 M-1 | 227 M min-1 M-1 | 1567 | 565 | – | – | – | CN1CC=C(Oc2cccc3ccccc23)CC1
89 M min-1 M-1 | 433 M min-1 M-1 | 2590 | 105 | – | 167 | 847 | CN1CC=C(Cc2cccc3ccccc23)CC1
103 M min-1 M-1 | 173 M min-1 M-1 | 1710 | 363 | – | – | – | CN1CC=C(Oc2ccc(-c3ccccc3)cc2)CC1
22 M min-1 M-1 | 111 M min-1 M-1 | 855 | 395 | – | – | – | CN1CC=C(Oc2ccc(C(C)(C)C)cc2)CC1
333 M min-1 M-1 | 207 M min-1 M-1 | 2685 | 1214 | – | – | – | CN1CC=C(Oc2ccc3ccccc3c2)CC1
241 M min-1 M-1 | 130 M min-1 M-1 | 2359 | 4151 | – | – | – | CN1CC=C(Oc2ccccc2)CC1
